Measurements of several laboratories.
Compare with care: the assays were run in different laboratories.
Cell line: MDA-MB-231
Observed: cell growth or viability

COc1ccc(CNC[C@@](C)(O)[C@@H]2CC[C@@H](C)C[C@H]2OCc2ccccc2)cc1  inhibition (MTT; 30 µM, 72 h): 83.5%
O=[N+]([O-])c1ccc2c(c1)S(=O)(=O)C=C2  IC50 (ATP luminescence; 72 h): 1300 nM
COc1cc2c3c(n(CCCNCCO)c(=O)c2cc1OC)-c1nc2c(cc1C3=O)OCO2  IC50 (MTS; 72 h): 806 nM
Cc1cccc(/C=C/C(=O)Nc2cccc(-c3ccnc(N4CCOCC4)c3)c2)c1  inhibition (MTT; 5 µM): 32.2%
O=C(O)c1ccccc1Nc1cccc(C(F)(F)F)c1  GI50 (SRB; 48 h): > 30000 nM
Nc1ccccc1NC(=O)c1ccc(CNc2ccc(NC3=C(Cl)C(=O)c4ncccc4C3=O)cc2)cc1  IC50 (MTT; 48 h): 2440 nM
COc1ccc(CNC[C@](O)(COCc2ccc(F)cc2)[C@@H]2CC[C@@H](C)C[C@H]2OCc2ccc(F)cc2)cc1  inhibition (MTT; 10 µM, 72 h): 99.6%
Cc1c(Cc2ccccc2)c(=O)oc2c(C)c(OCC(=O)NN=Cc3ccccc3)ccc12  viability (MTT; 125 µg/mL): 8.96%
Cc1cc(NC(=O)C=Cc2ccccc2)cc(-c2ccnc(N3CCC(O)CC3)c2)c1  inhibition (MTT; 5 µM): 55%
CCNC(=S)NNC(=O)COc1ccc2c(C)c(CC)c(=O)oc2c1C  viability (MTT; 500 µg/mL): 9.96%
COc1cccc(CNC[C@@](C)(O)[C@@H]2CC[C@@H](C)C[C@H]2OCc2ccccc2)c1  inhibition (MTT; 10 µM, 72 h): 36%
C=CCNC(=S)NNC(=O)COc1ccc2c(C)c(CC)c(=O)oc2c1C  viability (MTT; 500 µg/mL): 3%
Cc1cccc(/C=C/C(=O)Nc2cccc(-c3ccnc(N4CCC(CO)CC4)c3)c2)c1  inhibition (MTT; 5 µM): 76.4%
C[C@@H]1CC[C@@H]([C@@](C)(O)Cn2cnc3ccccc32)[C@H](OCc2ccccc2)C1  inhibition (MTT; 30 µM, 72 h): 80%
Cc1c(Cc2ccccc2)c(=O)oc2c(C)c(OCC(=O)NN=Cc3ccc(Cl)cc3)ccc12  viability (MTT; 1000 µg/mL): 17.1%
O=C(C=Cc1ccccc1)Nc1cccc(-c2ccnc(N3CCOCC3)c2)c1  inhibition (MTT; 5 µM): 49%
C[C@@H]1CC[C@@H]([C@](C)(O)CNCc2ccccc2)[C@H](OCc2ccccc2)C1  inhibition (MTT; 30 µM, 72 h): 78.9%
CC(=NNC(=O)COc1ccc2c(C)c(Cc3ccccc3)c(=O)oc2c1C)c1ccc(Br)cc1  viability (MTT; 500 µg/mL): 19.9%
C[C@@H]1CC[C@@H]([C@@](O)(CNCc2ccccc2)COCc2ccc(F)cc2)[C@H](OCc2ccc(F)cc2)C1  inhibition (MTT; 10 µM, 72 h): 97.9%
CCc1c(C)c2ccc(OCC(=O)NNC(=S)Nc3ccccc3)c(C)c2oc1=O  viability (MTT; 500 µg/mL): 4.23%
